Results published in PMC2860721 (Journal of medicinal chemistry, 2010).
≈ marks a conversion by molar mass, not a printed value.

Columns and labels:
HIV [1] = conditions: cited from earlier work
HIV [2] = conditions: cited from earlier work; remark: listed apart in the source
mock-infected MT-2 cells = assay: Compound toxicity by XTT in mock-infected MT-2 cells; type: cell-based; conditions: Homo sapiens, MT2, read-out: IC50 (concentration that inhibits mock-infected cell growth by 50%)
HIV-1NL4-3 = HIV-1NL4-3 replication inhibition assay in MT-4 lymphocytes; type: cell-based; conditions: HIV-1NL4-3 infected MT-4 lymphocytes
In short: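 MT-4 cells infected with HIV-1 NL4-3 or NL4-3 variants at MOI 0.01. Culture supernatants collected on day 4 post-infection. Viral replication read out by p24 antigen capture ELISA.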

For `C=C(C)C1CCC2(C(=O)O)CCC3(C)C(CCC4C5(C)CCC(OC(=O)C(C)(C)CC(=O)O)C(C)(C)C5CCC43C)C12` (centres unmarked) [3-O-(2′,2′-dimethylsuccinyl) BA], the EC50 (HIV [1]) is given as 2.7 µM.

In the case of `CC1(C)C=C2[C@H]3CC[C@@H]4[C@@]5(C)CCC(=O)C(C)(C)[C@@H]5CC[C@@]4(C)[C@]3(C)CC[C@@]2(C(=O)O)CC1` [Compound 3, moronic acid], the “EC50 (anti-HIV activity)” value (HIV [2]) is listed as 0.1 µg/mL (≈ 0.22 µM).

With `C=C(C)[C@@H]1CC[C@]2(C(=O)O)CC[C@]3(C)[C@H](CC[C@@H]4[C@@]5(C)CC[C@H](OC(=O)C[C@H](C)C(=O)O)C(C)(C)[C@@H]5CC[C@]43C)[C@@H]12` [Compound 10, 3β-O-(3′S-Methylsuccinyl)-betulinic acid] the IC50 (mock-infected MT-2 cells) was 32.8 µM.

For `C=C(C)[C@@H]1CC[C@]2(C(=O)O)CC[C@]3(C)[C@H](CC[C@@H]4[C@@]5(C)CC[C@H](OC(=O)C[C@](C)(CC)C(=O)O)C(C)(C)[C@@H]5CC[C@]43C)[C@@H]12` [Compound 12a, 3β-O-(3′S-Ethylmethylsuccinyl)-betulinic acid], the antiviral activity (HIV-1NL4-3) was “active”.

For `C=C(C)[C@@H]1CC[C@]2(C(=O)O)CC[C@]3(C)[C@H](CC[C@@H]4[C@@]5(C)CC[C@H](OC(=O)C[C@@](C)(CC)C(=O)O)C(C)(C)[C@@H]5CC[C@]43C)[C@@H]12` [Compound 12b, 3β-O-(3′R-Ethylmethylsuccinyl)-betulinic acid], the antiviral activity (HIV-1NL4-3) was “no antiviral activity”.
